KCNK3 inh = human KCNK3 channel inhibition, primary screen | O14649 | 340,000 compounds, 0.84% hits | CHO-KCNK3 thallium flux, FluxOR fluorescence; active compounds read low | B-score at 10 µM;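 active = B-score under library mean minus 4 SD, starting fluorescence ratio at most library mean plus 5 SD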;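 also: more negative B-score means stronger inhibition of thallium flux through KCNK3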
KCNQ1 pot = potentiators or activators of human KCNQ1 potassium channel; P51787; CHO-K1 KCNQ1, thallium flux FluxOR fluorescence; active compounds read high; B-score at 10 µM; 310,000 compounds, 0.35% hits;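 active = fluorescence ratio B-score, a plate-corrected score, at least three library SD, with initial intensity B-score within 5 SD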
Target sequence (P51787 whole entry, looked up): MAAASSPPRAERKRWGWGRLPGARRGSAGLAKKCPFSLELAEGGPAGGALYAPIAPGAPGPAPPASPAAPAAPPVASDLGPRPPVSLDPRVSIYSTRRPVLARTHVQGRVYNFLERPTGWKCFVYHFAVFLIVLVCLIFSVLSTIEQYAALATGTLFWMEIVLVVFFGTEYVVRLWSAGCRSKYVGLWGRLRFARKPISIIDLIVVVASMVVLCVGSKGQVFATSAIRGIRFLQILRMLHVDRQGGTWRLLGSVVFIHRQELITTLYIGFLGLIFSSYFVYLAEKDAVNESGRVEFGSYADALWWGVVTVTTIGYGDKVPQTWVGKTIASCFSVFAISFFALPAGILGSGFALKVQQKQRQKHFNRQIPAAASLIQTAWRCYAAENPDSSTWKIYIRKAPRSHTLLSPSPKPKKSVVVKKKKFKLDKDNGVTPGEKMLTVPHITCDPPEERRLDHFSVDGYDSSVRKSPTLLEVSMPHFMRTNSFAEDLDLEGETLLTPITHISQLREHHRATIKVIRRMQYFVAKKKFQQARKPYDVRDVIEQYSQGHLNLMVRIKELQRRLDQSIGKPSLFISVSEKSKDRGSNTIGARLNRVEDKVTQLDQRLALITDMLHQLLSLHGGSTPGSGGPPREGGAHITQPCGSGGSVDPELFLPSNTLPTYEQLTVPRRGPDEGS
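Material: CHO-K1 cells stably expressing KCNQ1. Medium: assay buffer for compound exposure, DMSO matched across wells. Reagent: K+/Tl+ depolarizing stimulus. Compound dosing: single-concentration screen. Times: 37 °C overnight plating, 90-min dark dye load, 20-min compound pretreatment. Technique: FluxOR Tl+ flux fluorescence.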
hERG protect = compounds protecting human hERG from proarrhythmic drug block; Q12809; 310,000 compounds, 0.51% hits; activation (rescue from dofetilide block), less the hit threshold, % at 10 µM; AID 1511; CHO-hERG, FluxOR thallium flux, dofetilide IC70 present;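 active = activation above the mean of controls blocked by dofetilide plus 5 SD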;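 also: thallium influx through hERG after potassium depolarization seen as dye fluorescence rise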
KCNK9 inh = blocks the human KCNK9 two-pore domain potassium channel; HEK293 KCNK9, FluxOR thallium flux fluorescence; active compounds read low; Q9NPC2; B-score at 10 µM; 310,000 compounds, 1.2% hits;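 active = ratio B-score over 3 SD below the library mean, with starting fluorescence within 5 SD of its mean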;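 also: negative B-score means less thallium flux so channel inhibition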
KCNQ1 inh = blocks the human KCNQ1 potassium channel; CHO-K1 KCNQ1, FluxOR thallium flux fluorescence; active compounds read high; B-score at 10 µM; 310,000 compounds, 1.3% hits;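 active = compounds whose thallium flux B-score, printed positive for inhibition, exceeds three library SD while starting fluorescence stays within three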;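 also: channel opened by potassium depolarization with thallium stimulus after 20 min compound exposure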
PHOSPHO1 inh = PHOSPHO1 (human) inhibition | Q8TCT1 | recombinant PHOSPHO1, absorbance phosphatase assay | inhibition, % at 13.3 µM | 290,000 compounds, 1.1% hits | AID 1565; in the data active = inhibition above about 60%
Numbers stand for hits; n = inactive; x = not tested or not shown. Rows were chosen to be rich in hits. Some 4% of all compounds tested hit in one or more screens of this group.

SMILES	KCNK3 inh	KCNQ1 pot	hERG protect	KCNK9 inh	KCNQ1 inh	PHOSPHO1 inh
CC(C)CN(C(=O)c1ccc(S(=O)(=O)N2CCCCC2)cc1)C1CCS(=O)(=O)C1 (centres undefined)	n	n	n	n	n	x
Cc1noc(C)c1CSc1nnc(-c2ccccc2)n1N	n	n	n	n	n	97
CN1CCN(c2ccccc2NC(=O)c2ccc(OCc3ccccc3)cc2)CC1	n	x	x	x	x	n
CC#CCN1c2ccccc2[C@]23C[C@@H](C(=O)OC)N(C(=O)c4ccc(Br)cc4)C2=NC(C(=O)OC)=C(C(=O)OC)[C@H]13	x	n	n	n	n	x
CN(C)S(=O)(=O)Nc1cccc(-c2cn3c(n2)SCC3)c1	n	n	n	n	n	n
Cc1ccc(CN2C(=O)CCC2C(=O)NCc2cccnc2)cc1 (centres undefined)	n	n	n	n	n	n
CN(C)c1ccc(/C=N/n2c(COc3ccccc3)n[nH]c2=S)cc1	n	n	n	n	n	79
O=C(N/N=C/c1ccc(-c2ccccc2)o1)c1ccccc1O	n	8	n	n	n	n
CC(=O)N1c2c(cc(Br)cc2S(=O)(=O)NCc2cccnc2)CC1C (centres undefined)	n	n	n	n	n	n
CCOC(=O)C1(Cc2ccc(OC)cc2)CCN(C(=O)CN2CCOC2=O)CC1	n	n	n	n	n	n
O=C1CN(c2nnnn2-c2ccccc2)CCN1	n	x	x	x	x	n
Cc1ccc(-n2c(Cc3ccccc3)n[nH]c2=S)cc1	n	n	n	n	n	101
CCc1nnc(NC(=O)CSc2nnc(COc3cccc(C)c3)o2)s1	n	n	n	n	n	87.5
CC(=O)N(Cc1ccc(F)cc1)C1=C(NCc2ccccc2)C(=O)c2ccccc2C1=O	n	n	n	-7.86	n	n
COC(=O)C1C(=O)OC(C)(C)C1C(C)C(=O)c1ccc(C)cc1C (centres undefined)	n	n	n	n	n	60.0
CCOC(=O)C1CCN(C(=O)c2ccc3c(c2)NC(=O)/C(=C\c2ccc(C)cc2)S3)CC1	n	n	n	n	n	70
O=C(NC(Cc1ccccc1)c1nc2ccccc2[nH]1)C1CC(=O)N(c2ccc3c(c2)OCCO3)C1 (centres undefined)	n	n	n	n	n	96
O=C(CCC1N=C2c3ccccc3N=C(SCc3ccc(Cl)cc3)N2C1=O)NCc1ccco1 (centres undefined)	n	n	n	-7.8	n	n
COc1ccc(C(C[N+](=O)[O-])c2c(C)[nH]n(-c3ccccc3)c2=O)cc1 (centres undefined)	n	n	n	n	7	n
O=C(Nc1ccc2oc(-c3ccccc3)nc2c1)c1cccs1	n	n	n	n	n	n
Cc1cc(C)n2nc(SCC(=O)c3cc(C)n(-c4cc(C)on4)c3C)nc2n1	n	n	n	n	n	102
CC(NC(=O)COC(=O)c1cc([N+](=O)[O-])ccc1N1CCOCC1)c1ccc(F)cc1 (centres undefined)	n	n	n	n	n	x
Cc1cc(C(=O)CSc2nnnn2C)c(C)n1CCc1ccc(Cl)cc1	n	n	n	n	n	82
Cc1ccccc1NC(=S)NC(NC(=O)COc1ccccc1)C(Cl)(Cl)Cl (centres undefined)	n	n	n	n	n	n
S=C(NCc1ccccc1)Nc1ccc(Cl)cc1	n	n	n	n	n	n
SMILES	KCNK3 inh	KCNQ1 pot	hERG protect	KCNK9 inh	KCNQ1 inh	PHOSPHO1 inh
O=C(OC1CCCCC1)c1ccc(NC(=O)c2ccco2)cc1	n	n	n	n	n	n
CC(C)Oc1ccc(CNC(=S)N/N=C/c2ccc([N+](=O)[O-])cc2)cc1	n	n	n	n	n	73.6
Cc1ccc(C)n1-c1ccc(-c2ccn[nH]2)cc1	n	n	n	n	n	n
O=C(O)CSc1nnc(CSc2nc3ccccc3s2)n1-c1ccccc1	n	n	n	n	n	n
O=C(CCN1CCCCCC1)Nc1ccc(F)cc1	n	n	n	n	n	n
CC(C)Nc1ccc(Nc2ccnc3cc4ccccc4cc23)cc1	n	n	n	n	9	n
CCN(CC)CCCNC(=O)N[C@@H](Cc1ccccc1)C(=O)O	n	n	n	n	n	n
Cc1nn(-c2nnc(C)c(=O)[nH]2)c(C)c1SCC(=O)Nc1ccc(F)cc1	n	n	n	n	n	n
CC(C)N1CCc2c(sc(NC(=O)c3cc(-c4cccs4)nc4ccccc34)c2C(N)=O)C1	n	n	n	-6.85	n	n
CCC(C)NC(C(=O)Nc1ccc(Cl)c([N+](=O)[O-])c1)c1ccccc1 (centres undefined)	n	n	n	-7	n	n
CCOC(=O)C1=C(c2ccccc2)NC(=O)NC1c1ccc(O)c(OCC)c1 (centres undefined)	n	n	n	n	n	n
CC(C)C1Cc2c(C#N)c(N)sc(=S)c2CO1 (centres undefined)	n	n	n	n	n	89
Cc1ccccc1C1C(C#N)=C2N=C(N)c3c(sc4c3CCCCC4)N2C2=C1C(=O)CCC2 (centres undefined)	n	n	n	-6.79	n	n
COc1ccc(C(=O)N2CCNC(=O)C2CC(=O)Nc2cccc(Cl)c2Cl)cc1 (centres undefined)	n	n	n	n	n	n
CCN(CC)S(=O)(=O)c1ccc(NC(=S)NC(=O)C2CCC2)cc1	n	n	n	n	n	x
c1ccc(Cc2noc(CN3CCCN(C4Cc5ccccc5C4)CC3)n2)cc1	n	n	n	n	n	n
Cc1cccc(NC(=S)c2nc3ccccc3s2)c1	n	10	43.4	n	n	n
N=c1c(C(=O)NC2CCCC2)cc2c(=O)n3ccccc3nc2n1C1CCCCC1	n	n	n	n	n	n
CCCNC(=O)c1onc(CS(=O)(=O)c2cc(C)cc(C)c2)c1C(=O)NCCC	n	x	x	x	x	x
Clc1cccc(-c2nnc3sc(-c4ccc5c(c4)OCO5)nn23)c1	x	x	x	x	x	75
O=C(NCCc1ccccc1)c1nccc2ccccc12	n	n	n	n	n	x
Cc1c(C(=O)c2no[n+]([O-])c2C(=O)c2cnn(C)c2C)cnn1C	n	n	n	n	6	n
CN1c2ccccc2C(C)(C)C12CCCC(=O)N2 (centres undefined)	n	n	n	n	n	87
CCn1c(/C=C/N(C)c2ccccc2)[n+](CC)c2ccc(Cl)cc21	n	n	n	n	13	n
CCNc1nc(NC(C)C)nc(N(C#N)C(C)C(=O)N(C)C)n1 (centres undefined)	n	n	n	n	n	n
SMILES	KCNK3 inh	KCNQ1 pot	hERG protect	KCNK9 inh	KCNQ1 inh	PHOSPHO1 inh
Cc1cc(C(=O)NNC(=O)C(CCC(N)=O)NS(=O)(=O)c2ccc(Cl)cc2)c(C)o1 (centres undefined)	n	x	x	x	x	x
Cc1ccc(-c2ccc(SCC(=O)NC3CCCCC3)nn2)cc1	n	n	n	n	n	62
COc1ccc2oc(C(=O)N3CCN(c4ncccn4)CC3)c(C)c2c1	n	n	n	n	n	n
COc1ccccc1N1CCN(C(=O)CCCn2c(=O)[nH]c3ccsc3c2=O)CC1	n	n	n	n	n	n
CC1CCCC(C(=O)O)N1C(=O)CCS (centres undefined)	n	n	n	n	n	62
CCOc1cccc(C(=O)Nc2nnc(-c3ccco3)s2)c1	n	x	x	x	x	76
O=C(NCc1ccccc1)C1=C[C@H](c2ccc(C(F)(F)F)cc2)C[C@H](OCc2ccc(CO)cc2)O1	n	n	n	n	n	n
